Source: ChEMBL document CHEMBL1138380, “4-Aminopyrimidines as novel HIV-1 inhibitors” (Bioorg Med Chem Lett, 2007)

Assays:
[1] = Cytotoxicity against HEK293T cells after 48 hrs; format: cell-based, HEK-293T; conditions: human
Procedure, shortened: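 293T cells seeded at 700 cells/well in 1536-well format and cultured 24 h at 37 °C under 5% CO2. Compounds serially diluted in DMSO were added. After culture, viability was read by Alamar Blue diluted 1:1 in DMEM, incubated 4 h at room temperature, with fluorescence intensity measured.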

[2] = system: Human immunodeficiency virus; test: Antiviral activity against HIV in HEK293T cells after 48 hrs; format: functional, organism-based; conditions: Human immunodeficiency virus 1, HEK-293T
Procedure, shortened: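 HEK 293T cells grown in DMEM with 10% FBS and Pen/Strep/glutamine, seeded at 700 cells/well in 1536-well format, then cultured 24 h at 37 °C under 5% CO2. Compounds serially diluted in DMSO were added and incubated 1 h at 37 °C. Cells were then infected with HIV reporter virus at MOI ~1.0 and cultured 48 h at 37 °C. Read-out was luciferase activity.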

SMILES: CCC(Nc1cc(COC)ncn1)c1ccc(Oc2ccc(F)cc2)cc1 (stereo not drawn)
- CC50 at 48 h [1]: > 10 µM
- EC50 [2]: 0.031 µM

SMILES: CCc1ncnc(NC(CC)c2ccc(C(C)(C)C)cc2)c1Cl (stereo not drawn)
- CC50 at 48 h [1]: > 10 µM
- EC50 [2]: 0.028 µM

SMILES: CCc1ncnc(NC(C)c2ccc(OC(=O)NCCCNC(C)=O)cc2)c1Cl (stereo not drawn)
- CC50 at 48 h [1]: > 10 µM
- EC50 [2]: 0.19 µM

SMILES: CCc1ncnc(N(C)C(C)c2ccc(OC(=O)N(C)C)cc2)c1Cl (stereo not drawn)
- CC50 at 48 h [1]: > 10 µM
- EC50 [2]: > 10 µM

SMILES: CCc1ncnc(NC(C)c2ccc(OC(=O)NCCCOCCCNC(C)=O)cc2)c1Cl (stereo not drawn)
- CC50 at 48 h [1]: > 10 µM
- EC50 [2]: 0.005 µM

SMILES: CCc1ncnc(NC(C)c2ccc3c(c2)N(C(C)=O)CCO3)c1Cl (stereo not drawn)
- CC50 at 48 h [1]: > 10 µM
- EC50 [2]: 0.035 µM

SMILES: CCc1ncnc(NC(C)c2ccc(NC(=O)CCCC[C@@H]3SC[C@@H]4NC(=O)N[C@@H]43)cc2)c1Cl (stereo partly drawn)
- CC50 at 48 h [1]: > 10 µM
- EC50 [2]: 0.622 µM

SMILES: CCc1ncnc(NC(C)c2ccc3ccccc3n2)c1Cl (stereo not drawn)
- CC50 at 48 h [1]: > 10 µM
- EC50 [2]: 0.042 µM

SMILES: O=C1Nc2ccc(Cl)cc2C(C#CC2CC2)(C(F)(F)F)O1 (single isomer, unassigned) [EFAVIRENZ]
- CC50 at 48 h [1]: 10 µM
- EC50 [2]: 0.0005 µM

SMILES: CCc1ncnc(NC(C)c2ccc(C(C)(C)C)cc2)c1Cl (stereo not drawn)
- CC50 at 48 h [1]: > 10 µM
- EC50 [2]: 0.016 µM

SMILES: CCCc1cc(NC(CC)c2ccc(Oc3ccc(F)cc3)cc2)ncn1 (stereo not drawn)
- CC50 at 48 h [1]: > 10 µM
- EC50 [2]: 0.096 µM

SMILES: CCc1ncnc(NC(C)c2ccc3c(c2)N=C(NCCO)CO3)c1Cl (stereo not drawn)
- CC50 at 48 h [1]: > 10 µM
- EC50 [2]: 0.353 µM

SMILES: CCc1ncnc(NC(CC)c2ccc(-c3ccccc3)cc2)c1Cl (stereo not drawn)
- CC50 at 48 h [1]: > 10 µM
- EC50 [2]: 0.017 µM

SMILES: CCc1ncnc(NC(C)c2ccc(OC(=O)NCCOCCNC(C)=O)cc2)c1Cl (stereo not drawn)
- CC50 at 48 h [1]: > 10 µM
- EC50 [2]: 0.005 µM

SMILES: CCc1ncnc(NC(C)c2ccc(OC(=O)N(C)CCCN(C)C(C)=O)cc2)c1Cl (stereo not drawn)
- CC50 at 48 h [1]: > 10 µM
- EC50 [2]: 0.327 µM

SMILES: CCc1ncnc(NC(C)c2sc3ccccc3c2C)c1Cl (stereo not drawn)
- CC50 at 48 h [1]: > 10 µM
- EC50 [2]: 0.816 µM

SMILES: CCc1ncnc(NC(CC)c2ccc([N+](=O)[O-])cc2)c1Cl (stereo not drawn)
- CC50 at 48 h [1]: > 10 µM
- EC50 [2]: 2.66 µM

SMILES: CCc1ncnc(NC(CC)c2ccc(N(C)C)cc2)c1Cl (stereo not drawn)
- CC50 at 48 h [1]: > 10 µM
- EC50 [2]: 0.341 µM

SMILES: CCc1ncnc(NC(C)c2cc3c(cc2O)CCCC3)c1Cl (stereo not drawn)
- CC50 at 48 h [1]: > 10 µM
- EC50 [2]: 0.778 µM

SMILES: CCc1ncnc(NCc2ccc(C(C)(C)C)cc2)c1Cl
- CC50 at 48 h [1]: > 10 µM
- EC50 [2]: 0.331 µM

SMILES: CCC(Nc1cc(C)ncn1)c1ccc(Oc2ccc(F)cc2)cc1 (stereo not drawn)
- CC50 at 48 h [1]: > 10 µM
- EC50 [2]: 0.324 µM

SMILES: CCc1ncnc(NC(C)c2ccc(NC(C)=O)cc2)c1Cl (stereo not drawn)
- CC50 at 48 h [1]: > 10 µM
- EC50 [2]: 1.19 µM

SMILES: CCc1ncnc(NC(C)c2ccc3c(c2)CCCC3)c1Cl (stereo not drawn)
- CC50 at 48 h [1]: > 10 µM
- EC50 [2]: 0.17 µM

SMILES: CCc1ncnc(NC(C)c2ccc(OC(=O)NCCOCCOCCOCCNC(C)=O)cc2)c1Cl (stereo not drawn)
- CC50 at 48 h [1]: > 10 µM
- EC50 [2]: 0.19 µM

SMILES: CCc1ncnc(NC(C)c2cc3cccc(OC)c3o2)c1Cl (stereo not drawn)
- CC50 at 48 h [1]: > 10 µM
- EC50 [2]: 0.691 µM

SMILES: CCc1ncnc(NC(CC)c2ccc(Oc3ncnc4ccccc34)cc2)c1Cl (stereo not drawn)
- CC50 at 48 h [1]: > 10 µM
- EC50 [2]: 0.048 µM

SMILES: CCc1ncnc(NC(C)c2ccc(OC(=O)N(C)CCOCCN(C)C(C)=O)cc2)c1Cl (stereo not drawn)
- CC50 at 48 h [1]: > 10 µM
- EC50 [2]: 0.004 µM

SMILES: CCc1ncnc(NC(C)c2ccc3ccccc3c2)c1Cl (stereo not drawn)
- CC50 at 48 h [1]: > 10 µM
- EC50 [2]: 0.139 µM

SMILES: CCc1ncnc(NC(C)c2ccc(NC(=O)N(C)CCCN(C)C(C)=O)cc2)c1Cl (stereo not drawn)
- CC50 at 48 h [1]: > 10 µM
- EC50 [2]: 4.89 µM

SMILES: CCCc1ncnc(NC(CC)c2ccc(Oc3ccc(F)cc3)cc2)c1Br (stereo not drawn)
- CC50 at 48 h [1]: > 10 µM
- EC50 [2]: 0.76 µM

SMILES: CCc1ncnc(NC(CC)c2ccc(Oc3ccc(F)cc3)cc2)c1Br (stereo not drawn)
- CC50 at 48 h [1]: > 10 µM
- EC50 [2]: 0.003 µM

SMILES: CCc1ncnc(NC(C)c2ccc(OC(=O)N(C)C)cc2)c1Cl (stereo not drawn)
- CC50 at 48 h [1]: > 10 µM
- EC50 [2]: 0.004 µM

SMILES: CCc1nc(C)nc(NC(CC)c2ccc(Oc3ccc(F)cc3)cc2)c1Br (stereo not drawn)
- CC50 at 48 h [1]: > 10 µM
- EC50 [2]: 0.018 µM

SMILES: CCc1ncnc(N(C)C(C)c2ccc(OC(=O)N(C)CCOCCN(C)C(C)=O)cc2)c1Cl (stereo not drawn)
- CC50 at 48 h [1]: > 10 µM
- EC50 [2]: > 10 µM

SMILES: CCc1ncnc(NC(C)c2ccc3c(c2)NCCO3)c1Cl (stereo not drawn)
- CC50 at 48 h [1]: > 10 µM
- EC50 [2]: 0.029 µM

SMILES: CCc1ncnc(NC(C)c2ccc(NC(=O)N(C)CCOCCN(C)C(C)=O)cc2)c1Cl (stereo not drawn)
- CC50 at 48 h [1]: > 10 µM
- EC50 [2]: 3.02 µM

SMILES: Cc1ccnc2c1NC(=O)c1cccnc1N2C1CC1 [NEVIRAPINE]
- CC50 at 48 h [1]: > 10 µM
- EC50 [2]: 0.05 µM

SMILES: CCC(Nc1nc(C)nc(Cl)c1N)c1ccc(Oc2ccc(F)cc2)cc1 (stereo not drawn)
- CC50 at 48 h [1]: > 10 µM
- EC50 [2]: 0.015 µM

SMILES: CCc1ncnc(NC(C)c2cccc3ccccc23)c1Cl (stereo not drawn)
- CC50 at 48 h [1]: > 10 µM
- EC50 [2]: 0.095 µM
